Assay outcomes (PubChem)
NRP1-CendR mod = alters CendR peptide binding to human NRP-1; O14786; FAM-RPARPAR peptide binding to NRP-1, fluorescence polarization; inhibition, % at 25 µM; 360,000 tested, 0.85% active;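 active means inhibition or corrected inhibition above about 18%, plus a signal ratio from 0.5 to 1.5, limit read from the data, passing the limit was not always enough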
V-ATPase pH = alters yeast V-ATPase proton transport | AID 504577 | response, % at 10 µM | 350,000 tested, 0.37% active | S. cerevisiae, pHLuorin cytosolic pH fluorescence; in the data active means response mostly above about 7.3%, no sharp cut-off; inactive means mostly below about 5.4%; further: actives read high
ASAP1 inh = blocks human ASAP1-stimulated Arf1 GTP hydrolysis. Q9ULH1. GDP FP detection. inhibition, % at 16.5 µM. 360,000 tested, 0.19% active; in the data active means inhibition above about 25%;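 further: 0% = vehicle with enzyme and substrate and 100% = no enzyme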
Target sequence (Q9ULH1 325-724 limits assumed): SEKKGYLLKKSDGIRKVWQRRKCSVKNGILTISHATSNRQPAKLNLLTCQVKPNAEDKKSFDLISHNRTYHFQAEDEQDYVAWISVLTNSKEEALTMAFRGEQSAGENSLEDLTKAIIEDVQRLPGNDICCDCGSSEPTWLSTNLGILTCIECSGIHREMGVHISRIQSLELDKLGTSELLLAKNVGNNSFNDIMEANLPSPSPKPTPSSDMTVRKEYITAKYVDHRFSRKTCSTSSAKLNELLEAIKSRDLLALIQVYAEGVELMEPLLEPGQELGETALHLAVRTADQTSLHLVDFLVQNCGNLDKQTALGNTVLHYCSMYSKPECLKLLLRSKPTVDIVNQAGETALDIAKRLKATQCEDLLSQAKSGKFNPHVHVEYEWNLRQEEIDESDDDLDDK
Exocytosis inh = blocks lytic granule exocytosis | TALL-104 LAMP-1 surface exposure, flow cytometry; cells stimulated with thapsigargin and PMA | inhibition, % at 10 µM | 360,000 tested, 0.66% active | AID 651702;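 active means inhibition above about 55%, limit read from the data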
ARFGAP1 inh = inhibits rat ARF GTPase activating protein 1; Q62848; Arfgap1-stimulated ARF1 GTP hydrolysis, GDP FP detection; inhibition, % at 16.5 µM; 360,000 tested, 0.26% active; AID 651572;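 active means inhibition above a per-plate limit, mean inhibition of low control wells plus 3 SD, cut at about 25% in these data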;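 further: 0% = DMSO wells with enzyme and 100% = wells lacking Arfgap1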
Target sequence (Q62848 1-136 limits assumed): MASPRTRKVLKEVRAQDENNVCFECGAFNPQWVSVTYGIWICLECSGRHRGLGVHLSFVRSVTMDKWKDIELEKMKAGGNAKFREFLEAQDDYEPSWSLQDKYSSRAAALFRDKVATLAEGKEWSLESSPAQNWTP
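Assay system: purified rat His6-Arfgap1 residues 1-136 (GAP domain); Reagent: human Δ17 ARF1 bound to GTP; Dosing: 16.5 µM single point, 1.26% DMSO; Times: GTP hydrolysis reaction 2 h at 25 °C; Signal: FP, GDP Alexa 633 tracer displaced from anti-GDP antibody, 620/688 nm; Measure: % inhibition from polarization.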
* = called active by the depositor; x = not tested or not shown. Sampled rows, rich in hits. Any-hit rate of the full collection: about 2.2%.

SMILES | NRP1-CendR mod | V-ATPase pH | ASAP1 inh | Exocytosis inh | ARFGAP1 inh
CCOC(=O)c1c(NC(=O)C2C3C=CC(C3)C2C(=O)O)sc2c1CC(C)(C)OC2 (configuration not stated) | 2 | 1 | 6 | 0 | -13
Cc1nn(-c2ccccc2)c(Cl)c1/C=C1\SC(=S)N(C)C1=O | 9 | -3 | 0 | -3 | 2
COc1ccccc1N1CCN(C(CNC(=O)c2ccc3c(c2)OCO3)c2cccnc2)CC1 (configuration not stated) | 29* | -3 | -4 | 1 | 7
CN(c1cccnc1)c1ccc(NC(=O)Cc2c[nH]c3ccccc23)cc1Br | x | x | 15 | x | 14
O=C(Cc1ccc(F)cc1)Nc1ccccc1Sc1ccccc1 | 7 | 16* | -1 | -2 | -2
Cc1ccc(C(=O)C2CCN(C(=S)NCCCOC(C)C)CC2)cc1 | 0 | 15 | -8 | 0 | 13
Cc1csc(NC(C)c2nc3cc(C(F)(F)F)ccc3n2CCOCCO)n1 (configuration not stated) | 33* | -2 | 3 | 21 | 13
CC(C)(C)OC(=O)[C@H](Cc1ccccc1)NC(=O)c1nc[nH]c1C(=O)N1CCNCC1 | 34* | 0 | -3 | -1 | -4
Cc1noc(C)c1NC(=O)N(C)C[C@H]1Oc2c(NC(=O)c3ccncc3)cccc2C(=O)N([C@H](C)CO)C[C@@H]1C | -4 | 3 | 8 | -6 | 0
COc1ccc(F)cc1CSc1nnnn1-c1ccc(O)cc1 | 23* | 1 | -1 | 32 | 15
O=C(CCN1CCOCC1)c1ccc(Cl)cc1 | 13 | 1 | -1 | 35 | 11
CSC(=S)NN=C(C)c1cccc(C)n1 | 27* | 8 | -9 | 2 | 5
CCOc1ccccc1N(CC(=O)N1CCOCC1)S(=O)(=O)c1ccc(SC)cc1 | 28* | -1 | 7 | -2 | 18
CC(C)(C)OC(=O)NCc1ccc(CNC(=O)c2nc[nH]c2C(=O)NCc2ccccc2)cc1 | 5 | -8 | -4 | -11 | 9
CCCCCCCCCCOC(=O)Cn1c(COc2cccc(C)c2)[n+](C)c2ccccc21 | 7 | -5 | -6 | 74* | -6
CCN(C[C@H]1N[C@@](CC)(C(=O)OC)[C@H]2C(=O)N(C)C(=O)[C@@H]12)S(=O)(=O)c1ccc(-c2ccccc2)cc1 | -4 | 3 | -5 | 3 | -5
O=C(Nc1cccc(N2C(=O)C=CC2=O)c1)c1cccs1 | -34 | 5 | -13 | 34 | 8
COc1cc(OC)cc(C(=O)NNC(=O)CCNC(=O)c2ccc(Br)cc2)c1 | -6 | 2 | 7 | -6 | -1
Cc1ccc(NC2=C/C(=N/S(=O)(=O)c3cccs3)c3ccccc3C2=O)cc1 | -1 | -3 | 33* | 6 | 7
COc1cccc(C(=O)N[C@H](C(=O)N2CCC[C@H]2C(=O)NCc2ccccc2)c2ccccc2)c1 | x | x | 8 | x | -2
COCCn1c(C)cc(C(=O)COc2ccc(N(C)S(=O)(=O)c3ccc(C)cc3)cc2)c1C | 17 | 5 | 5 | 18 | 14
CC(=O)n1c2ccccc2c2nc3ccccc3nc21 | -4 | 0 | x | -7 | x
CCN1/C(=C/c2ccc3cc(C)ccc3[n+]2CC)Sc2ccc3sccc3c21 | -150 | -4 | x | 74* | x
COc1ccc(NC(=O)COC(=O)[C@@H]2CCCN2C(=O)c2cccs2)cc1 | 29* | -6 | -6 | -8 | -21
CN(CC(=O)NCC1CCCCC1)CC(=O)Nc1ccc(F)cc1 | -2 | -5 | -10 | -2 | -4
SMILES | NRP1-CendR mod | V-ATPase pH | ASAP1 inh | Exocytosis inh | ARFGAP1 inh
CCCCC[C@@H](C)N1C[C@H](COCc2ccccc2)Oc2cc(N3CC[C@H](O)C3)ccc2S1(=O)=O | 20* | x | 5 | 0 | 10
CCOC(=O)C(C(=O)OCC)c1cc(Br)c2noc3c2c1C(=O)c1ccccc1-3 | 127 | 3 | 6 | 98* | -4
O=C(CSc1nnc(-c2ccc(F)cc2)o1)N1CCCCC1 | -2 | 4 | -8 | -17 | 5
CCC(C)[C@@H](NC(=O)OC(C)(C)C)c1nnc(S(=O)(=O)Cc2cccc(C)c2)o1 (some centres not stated) | 15 | 3 | -15 | 81* | -5
COc1ccc(C2=C/C(=C\c3ccc(OC(C)=O)cc3)C(=O)O2)cc1 | 108* | 1 | -3 | 0 | -9
CCCCn1c(NC(=O)c2ccccc2Cl)c(C#N)c2nc3ccccc3nc21 | -8 | -5 | 21 | 63* | 8
Cc1cccc(C)c1-n1nnnc1C(c1ccnc2ccccc12)N(C)Cc1ccccc1 (configuration not stated) | -10 | x | -17 | 3 | -14
CC(C(=O)c1ccc(Br)cc1)[n+]1cccc2ccccc21 (configuration not stated) | -27 | 6 | 9 | 15 | 13
C=CCc1cccc(/C=N/n2c(C)nnc2C)c1O | 20* | -2 | -2 | 1 | -4
CCOc1ccc(NC(=O)CN(C)C(=O)c2ccc(=O)[nH]c2)cc1OCC | -5 | 0 | -1 | 12 | 11
Cc1cc(C)cc(NC(=O)c2ccc(CSc3nnnn3C)cc2)c1 | 28* | 2 | -15 | -6 | 5
C=CCNc1nnc(SC2CC(=O)N(c3ccc(OCCC)cc3)C2=O)s1 (configuration not stated) | 13 | -2 | 9 | 66* | -6
O=c1c(-c2ccc(O)cc2)coc2c(C3O[C@H](CO)[C@@H](O)[C@H](O)[C@H]3O)c(O)ccc12 (some centres not stated) | 5 | -2 | 3 | -4 | 0
CC(=O)Nc1ccc(C2=NN(C)C(=NCc3ccccc3)SC2)cc1 | 30* | -2 | 2 | -1 | 5
COCc1ccc(-c2c(-c3ccsc3)sc3ccccc23)cc1 | 2 | 0 | -7 | 9 | 5
O=C(N[C@H](C(=O)N1CCC[C@H]1C(=O)NC1CCCC1)C1CCCCC1)C1CCCC1 | x | x | 4 | x | 3
COC(=O)COc1cc(OCC(=O)OC)c2c(-c3ccccc3)cc(=O)oc2c1 | 10 | -5 | 12 | 8 | -2
O=C(Cc1ccc([N+](=O)[O-])cc1)Nc1cc(C(F)(F)F)cc(C(F)(F)F)c1 | 2 | 0 | 6 | -12 | 18
COc1ccc(S(=O)(=O)N2CCC(C(=O)Oc3cccc(C)c3)CC2)cc1OC | 2 | -1 | 12 | 0 | 5
COc1ccnc(-n2cccc2C#N)c1C#N | 3 | 8 | 13 | -3 | 8
CC(=O)OCC(=O)[C@@]1(O)CC[C@H]2[C@@H]3C[C@H](C)C4=CC(=O)C=C[C@]4(C)[C@H]3[C@@H](O)C[C@@]21C | 3 | 5 | -3 | -3 | -6
Cc1c(OC(C)C(=O)NCc2ccccn2)ccc2c3c(c(=O)oc12)CCCC3 (configuration not stated) | 11 | -1 | 0 | 0 | -4
